Source: PubChem (several laboratories)
Only some compounds are listed: those with a hit (about 4.1% of all), similar ones and a draw of the others.
Efflux pump mplx – antifungal efflux pump inhibition, Nile Red retention | S. cerevisiae Candida pump triplex | inhibition, % at 10 µM | 330,000 tested, 0.44% active | AID 485275;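 active = plate passing quality check with inhibition over a set limit, or well fluorescence over plate mean plus 4 SD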;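 also: Nile Red retained in pooled yeast measured as flow cytometry median fluorescence; 0% = buffer negative control and 100% = Enniatin B positive control; higher means more Nile Red kept so more efflux inhibition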
SMARCA2 activ – activators of SMARCA2 function; AID 652017; MG213 cells, MMTV-luciferase reporter, dexamethasone, overnight; 370,000 tested, 1% active; activation, % at 9.1 µM; in the data active = activation above about 7.8%;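 also: 0% = vehicle wells and 100% = reference activator wells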
Tb MetRS inh – Trypanosoma brucei MetRS inhibition; purified T. brucei MetRS, ATP depletion, Kinase-Glo luminescence; inhibition, % at 11.9 µM; 360,000 tested, 0.4% active;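 active = inhibition above a per-plate cutoff of the control wells' mean inhibition plus 3 SD, cut at about 5.5% in these data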;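 also: 0% = DMSO wells median and 100% = median of wells with control inhibitor compound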
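Test system – parasite MetRS enzyme · Reagent – substrates ATP, L-methionine and bulk Escherichia coli tRNA · Doses – 11.9 µM compound single dose, 0.9% DMSO · Times – 15 min enzyme-compound preincubation, 2 h reaction, 10 min detection, 25 °C · Signal – Kinase-Glo luminescence, ATP depletion format · Controls – DMSO-only wells as low control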
AHR act – activators of human aryl hydrocarbon receptor. activation, % at 5 µM. AHR-responsive luciferase reporter cells, luminescence. 320,000 tested, 2.5% active. P35869. AID 2796; in the data active = activation above about 47%;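 also: 0% = vehicle wells and 100% = reference agonist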
Target sequence (P35869 whole entry, looked up): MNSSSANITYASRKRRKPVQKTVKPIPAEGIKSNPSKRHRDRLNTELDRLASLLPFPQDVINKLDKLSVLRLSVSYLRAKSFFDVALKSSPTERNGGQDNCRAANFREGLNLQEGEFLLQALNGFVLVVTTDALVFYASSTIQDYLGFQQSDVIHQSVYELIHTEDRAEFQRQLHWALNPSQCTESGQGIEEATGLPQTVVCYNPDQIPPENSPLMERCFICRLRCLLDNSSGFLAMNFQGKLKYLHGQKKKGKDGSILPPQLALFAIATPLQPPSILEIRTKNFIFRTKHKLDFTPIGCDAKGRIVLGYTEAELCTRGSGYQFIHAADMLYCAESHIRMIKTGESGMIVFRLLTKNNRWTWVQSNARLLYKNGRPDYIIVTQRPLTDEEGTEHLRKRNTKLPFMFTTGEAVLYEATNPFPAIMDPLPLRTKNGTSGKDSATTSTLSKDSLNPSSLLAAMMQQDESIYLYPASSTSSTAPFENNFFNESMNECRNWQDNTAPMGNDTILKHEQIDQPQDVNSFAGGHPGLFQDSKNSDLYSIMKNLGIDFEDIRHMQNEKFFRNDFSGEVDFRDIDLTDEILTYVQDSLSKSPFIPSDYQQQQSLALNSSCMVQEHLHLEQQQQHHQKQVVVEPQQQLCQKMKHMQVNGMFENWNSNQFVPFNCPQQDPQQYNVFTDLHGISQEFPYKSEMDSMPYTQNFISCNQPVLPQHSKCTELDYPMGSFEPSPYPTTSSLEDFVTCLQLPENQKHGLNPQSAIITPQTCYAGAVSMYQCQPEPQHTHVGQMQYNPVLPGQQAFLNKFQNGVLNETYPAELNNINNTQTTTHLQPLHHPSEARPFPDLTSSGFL
TAG inh – inhibitors of triacylglycerol accumulation. AID 651582. H9c2 cells, Nile Red lipid (TAG) fluorescence; cells loaded with 200 µM oleic acid. inhibition, % at 12.5 µM. 230,000 tested, 0.66% active;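 active = pattern-corrected inhibition of lipid staining of at least 50% with the nuclear-stain viability signal not falling by more than 50%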;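 also: 0% = DMSO wells and 100% = triacsin C control wells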
SMARCA2 act conf – confirmation of SMARCA2 (BRM) function activators; shares compounds with SMARCA2 activ; MG213 cells, MMTV-luciferase with dexamethasone, luminescence, overnight; MG213 cells expressing E1A, Rb sequestered; DMSO wells 0%, reference activator 100%; activation, % at 9.1 µM; 3,500 tested, 30% active; AID 652260;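 active = activation above its plate's cutoff, the mean activation of tested wells plus 3 SD, cut at about 7.9% in these data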
GAL4-VP16 Luc – counter-screen for SMARCA2 activators: GAL4-VP16 luciferase reporter activation; shares compounds with SMARCA2 activ; HEK293 GAL4-VP16 pG5luc reporter, luciferase luminescence; scaled: DMSO wells 0%, SAHA wells 100%; activation, % at 9.1 µM; 3,500 tested, 41% active; AID 686939;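 active = activation above the solvent-only control well mean plus 3 SD, averaged across control plates, cut at about 5.2% in these data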
The depositor's hits bear a star; . = no result given.

SMILES	Efflux pump mplx	SMARCA2 activ	Tb MetRS inh	AHR act	TAG inh	SMARCA2 act conf	GAL4-VP16 Luc
CCn1c(COc2ccccc2)nnc1SCC(=O)Nc1ccc(S(=O)(=O)Nc2cc(C)nc(C)n2)cc1	.	-0.3	.	.	.	.	.
Cc1ccc(C(=O)CNc2cccc([N+](=O)[O-])c2)cc1	0.0	10.6*	-1.1	14.4	9.7	6.8	6.3*
COc1ccc(Br)cc1/C=C1\Oc2ccccc2NC1=O	-0.2	-2.1	1.9	23.4	.	.	.
CCOC(=O)Cc1cc(=O)n2[nH]c(-c3ccccc3)cc2n1	0.2	.	-0.2	4.2	.	.	.
CN(C)Cc1cc(O)c(CN(C)C)cc1O	-0.1	8.0*	1.1	-0.6	-5.4	6.9	2.1
Cc1ccc(NCCC(=O)c2cccs2)cc1	-0.3	11.3*	-1.0	4.2	-11.9	7.3	13.7*
O[C@H](COc1ccc(Cl)cc1)CN1CCC(C(O)(c2ccccc2)c2ccccc2)CC1	.	-5.2	.	.	.	.	.
CC(C)[C@H]1/C(=C/C2CC2)N2C(=O)C[C@@H](c3ccccc3)N=C2N1Cc1ccc2c(c1)OCO2	.	-3.0	.	.	.	.	.
O=C(Nc1ccc(F)cc1)c1cnccn1	.	8.7*	-0.3	.	-3.5	2.0	2.3
CCn1c(COc2ccc(C)cc2)nnc1SCC(=O)c1ccc(-c2ccccc2)cc1	.	-4.8	.	.	.	.	.
CN(C)c1ccc(CNn2cnnc2SCc2ccccc2F)cc1	0.1	10.1*	-0.5	28.7	.	2.0	3.0
Cc1cccc(Cc2cnc(NC(=O)c3ccc(C)o3)s2)c1	0.2	10.6*	0.4	3.0	-24.6	7.3	3.6
Cn1c(SCc2cccc(F)c2)nnc1-c1ccccn1	0.2	9.9*	-0.8	-1.6	.	6.9	6.3*
c1ccc2c(c1)C1=NCCN1c1ccccc1-2	.	23.8*	0.2	.	107.2	371.5*	3.6
Cc1ccccc1N=Nc1c(C)[nH]n(C(N)=S)c1=O	-0.5	14.5*	1.8	30.1	.	0.4	2.0
OCC1OC(n2cnc3c(/C=C(\O)c4ccccc4)ncnc32)C(O)C1O (stereo not drawn)	.	8.9*	0.0	.	7.2	-1.9	3.5
Cc1ccc(NC(=O)c2ccc(OC(=O)c3cc4ccccc4o3)cc2)cc1	0.1	9.1*	0.3	15.1	-0.3	7.0	14.2*
COc1ccc(-n2nc3cc(C)c(N)c(Br)c3n2)cc1	0.1	8.4*	-0.2	48.8*	-35.3	10.6*	11.1*
CCOC(=O)C(C)(C)CC#CCN(CC#Cc1ccccc1)S(=O)(=O)c1ccc(C)cc1	.	-5.8	.	.	.	.	.
O=C1NC(=Nc2ccc3ccccc3c2)S/C1=C/c1ccco1	0.3	10.0*	-0.2	19.9	2.0	6.0	4.1
O=C(N[C@H]1C[C@@H]2O[C@@H](CO)CC[C@@H]2O[C@@H]1CCc1ccc(-c2cccnc2)cc1)c1cccc(F)c1	.	-1.1	.	.	.	.	.
CC(=O)Nc1ccc(C(=O)OCCCOC(=O)c2ccc(NC(C)=O)cc2)cc1	0.2	-2.4	-0.5	0.5	1.3	.	.
Cc1ccc(C(=O)NCCCc2ccccc2)c(C)c1	0.2	10.4*	-0.1	4.1	-9.6	13.3*	8.5*
CCN(CC)S(=O)(=O)c1ccc(OCCNS(C)(=O)=O)cc1	-0.3	-3.0	0.3	-2.4	.	.	.
O=C(c1cc(-c2ccc(Br)cc2)on1)N1CCCCCC1	-0.1	9.4*	-0.1	-4.5	.	3.7	5.7*
SMILES	Efflux pump mplx	SMARCA2 activ	Tb MetRS inh	AHR act	TAG inh	SMARCA2 act conf	GAL4-VP16 Luc
Cn1ncc([N+](=O)[O-])c1C(=O)Nc1ccccc1C(=O)O	0.0	-2.0	-0.7	1.2	8.0	.	.
COC1=C[C@H](C(=O)NC2CCN(Cc3ccccc3)CC2)[C@@]2(C)Cc3ccccc3[C@H]2CC1=O	.	-3.8	.	.	.	.	.
CCOC(=O)C1=NN(c2ccc(F)cc2)C2=NC(C)=C(C(=O)OC)C(c3cccs3)N12 (stereo not drawn)	-0.2	8.8*	-1.0	1.6	-0.4	-2.5	3.2
CN(C)CC(=O)N[C@@H]1C[C@@H]2O[C@@H](CO)CC[C@@H]2O[C@@H]1CCc1ccc(C#Cc2ccccc2)cc1	.	-1.5	.	.	.	.	.
CCSc1nnc(NC(=O)[C@@H](NC(=O)c2cccc(C)c2)C(C)C)s1	-0.1	-1.8	-1.1	0.0	.	.	.
Cc1ccc(Nc2nc(N)nc(CN3CCN(C(=O)c4ccco4)CC3)n2)cc1Cl	-0.1	8.5*	0.1	13.9	17.0	0.8	1.2
CC(=O)NNc1nc2ccccc2s1	-0.1	-0.4	-0.3	19.9	.	.	.
CC(C)[C@H](N)C(=O)N[C@H]1CCC2C3CC=C4C[C@@H](O)CC[C@]4(C)C3CC[C@@]21C (stereo partly drawn)	.	18.8*	-0.2	.	5.2	43.8*	1.7
c1ccc2c(NCCCN3CCOCC3)c3ccccc3nc2c1	0.1	15.3*	.	15.3	.	27.7*	1.3
O=C(N[C@H](c1cccc(Br)c1)[C@@H]1CCCC=C1c1ccccc1)C(F)(F)F	.	-0.7	.	.	.	.	.
Cc1ccc(-n2c(C)c(C)c3c(NCCCO)ncnc32)cc1	0.0	10.2*	0.3	.	.	12.4*	8.6*
COc1ccc(C2/C(=C(/O)c3ccccc3)C(=O)C(=O)N2c2ccccn2)cc1 (stereo not drawn)	-0.1	10.1*	-1.8	1.2	13.9	3.9	0.6
COc1ccccc1C(=O)NC1CCCCN(Cc2ccccc2C)C1=O (stereo not drawn)	.	-2.2	.	.	.	.	.
O=C(N/N=C/c1cn(-c2ccccc2)nc1-c1cc2ccccc2o1)c1ccccc1Br	-0.1	2.5	0.5	30.5	.	.	.
COc1ccc(-n2nc3cc(C)c(NC(C)=O)cc3n2)cc1	-0.1	8.1*	0.0	75.4*	-9.7	4.6	8.9*
CC(=O)c1c(O)cc(C(C)C)n(-c2ccccc2)c1=O	0.2	20.4*	-0.5	1.3	.	3.2	0.3
O=C(NCC1CCN(C(=O)C(=O)c2cccs2)CC1)c1ccc2c(c1)CCO2	.	-3.7	.	.	.	.	.
Cc1cc(-c2nc3ncccc3o2)ccc1N	-0.1	4.4	0.1	8.6	-3.2	.	.
COc1ccc(/C=C/C(=O)c2ccc([N+](=O)[O-])o2)cc1OC	.	4.1	.	1.9	.	.	.
CC(C)(C)NC(=O)NCCc1ccccc1	0.0	9.9*	1.0	6.2	-0.4	10.2*	8.2*
CN1C(=O)c2cc(NC(=O)Nc3ccccc3)ccc2OC[C@H]2O[C@@H](CC(=O)NCC(F)(F)F)CC[C@@H]21	.	-5.2	.	.	.	.	.
COc1ccc(/C=C/C(=O)c2c(C)nc3ccccn23)cc1	0.1	9.7*	-0.5	-2.5	13.4	6.2	10.1*
Cc1c(C(=O)NCc2cccs2)oc2ccccc12	0.1	-0.2	-0.1	2.2	.	.	.
CN(C)C(=O)CSc1cccc2cccnc12	-0.1	11.6*	-1.4	14.6	95.7	-12.0	2.3
O=c1cc(-c2ccc(O)c(O)c2)oc2ccc3ccccc3c12	.	8.2*	-0.3	.	22.2	-6.7	5.2*
O=S1(=O)C=CCN1Cc1cn(Cc2ccc(F)cc2)nn1	.	3.4	.	.	.	.	.
Cc1ccc(-n2nnnc2SCc2nnc(-c3ccccc3Br)o2)cc1	0.2	1.9	-1.1	2.7	.	.	.
CCN1C(=O)/C(=C2/C(=O)N3c4c(cc(OC(C)=O)cc42)C(C)=CC3(C)C)SC1=S	0.0	10.1*	-0.6	2.6	.	0.6	0.1
